From PubChem
Runt-SMMHC FRET: Runt domain-CBFb-SMMHC interaction inhibition | Cerulean-Runt/Venus-CBFb-SMMHC FRET ratio 530/480, 1 h | inhibition, % at 20 µM | 220,000 compounds, 0.74% hits | AID 1434;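 active = mean inhibition across duplicate retests at 20 µM reaching about 50%, limit read from the data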;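 note: 0% = DMSO wells and 100% = wells with excess untagged CBFb-SMMHC; inhibitors lower the FRET ratio by blocking Runt binding to CBFb-SMMHC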
Runt-CBFb FRET: inhibitors of human RUNX1 Runt domain binding to CBFb; Q01196+Q13951; Cerulean-Runt/Venus-CBFb FRET ratio 530/480, 1 h; inhibition, % at 20 µM; 220,000 compounds, 0.46% hits;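 active = inhibition over about 50% at 20 µM in the single-dose screen, limit read from the data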;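 note: 0% = DMSO wells and 100% = excess unlabeled CBFb competitor control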
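Reagent – Venus-CBFb binding partner, 100 nM · Assay system – Cerulean-tagged RUNX1 Runt domain (FRET donor) fusion protein · Input – 100 nM per protein · Incubation – two 1 h room-temperature incubations shielded from light · Measured by – FRET fluorescence · Medium – Tris buffer pH 7.5 with salts and BSA · Benchmarks – unlabeled CBFb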
TbHK1 inh: blocks Trypanosoma brucei hexokinase 1 activity; recombinant TbHK1, G6PDH-coupled NADH A340; inhibition, % at 10 µM; 220,000 compounds, 0.11% hits;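 active = inhibition of 50% or more in the single-dose primary screen; inactive = inhibition below 50%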
RanGTP-Imp inh: disruptors of Ran-importin-beta complex formation – biochemical, FRET, CFP-Ran, YFP-importin-beta, homogeneous, primary screen | 300,000 compounds, 1.1% hits | cell-free CFP-Ran/YFP-importin-beta FRET ratio | inhibition, % (concentration not given with the values);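 active = more than half of the replicate wells show a fall in the fluorescence ratio signal beyond about 16%, limit read from the data, passing the limit was not always enough; inconclusive = exactly half of the replicate wells pass the set limit; inactive = fewer than half of replicates pass the limit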;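 note: 0% = DMSO wells and 100% = Ran loaded with GDP instead of GTP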
14-3-3 Bad PPI: disrupts binding of bovine 14-3-3 zeta to phospho-Bad peptide. 220,000 compounds, 0.71% hits. inhibition, % at 21.7 µM. TR-FRET 14-3-3zeta/Dy647-pBad peptide displacement, 1 h;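 active = inhibition above about 70%, limit read from the data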;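 note: 0% = full 14-3-3 plus peptide FRET controls and 100% = background without 14-3-3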
Target sequence (P63103 whole entry, looked up): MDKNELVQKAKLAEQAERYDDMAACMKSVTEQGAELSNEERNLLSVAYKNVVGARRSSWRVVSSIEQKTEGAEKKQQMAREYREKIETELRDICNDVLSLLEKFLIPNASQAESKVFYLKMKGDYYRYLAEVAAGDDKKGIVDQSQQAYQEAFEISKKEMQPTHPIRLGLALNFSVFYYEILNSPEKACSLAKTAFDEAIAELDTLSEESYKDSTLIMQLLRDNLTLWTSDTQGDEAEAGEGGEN
Hck Nef HTS: inhibitors of human Hck kinase activated by Nef. Recombinant Hck-YEEI plus Nef, Z-Lyte FRET kinase assay. inhibition, % at 20 µM. 220,000 compounds, 0.68% hits. AID 463187;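 active = Hck-Nef kinase inhibition above about 50%, limit read from the data; inactive = inhibition below that limit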;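 note: 0% = DMSO with Hck plus Nef and 100% = Hck alone without Nef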
Hck Nef conf: confirmation of Hck-Nef kinase inhibitors. calls only at 10 µM. 1,300 compounds, 28% hits. Recombinant Hck-YEEI:Nef, Z-Lyte FRET kinase assay. shares compounds with Hck Nef HTS. AID 463188;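 active = average inhibition of at least 50%, with Z-scores no higher than 3 in both the phospho-tyrosine peptide and fluorescence counterscreens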
* hit, by the source's call; i = inactive; ? = inconclusive; nt = no result shown; + = active, no number. Shown are actives, neighbours in structure and some others; about 2.2% of the full set was active somewhere.

SMILES	Runt-SMMHC FRET	Runt-CBFb FRET	TbHK1 inh	RanGTP-Imp inh	14-3-3 Bad PPI	Hck Nef HTS	Hck Nef conf
O=C(CSc1nnc(CNC(=O)c2ccco2)o1)Nc1ccccc1	-2	1	-3	1	-9	15	nt
COc1ccc(NC2CS(=O)(=O)CC2NCc2ccccc2)cc1 (stereo not given)	4	2	1	-1	5	-22	nt
C#CCOc1ccc(C2C3=C(CCCC3=O)N(CC(=O)O)C3=C2C(=O)CCC3)cc1Br	nt	nt	nt	117*	nt	nt	nt
CN(C)c1nc(Nc2ccccc2)nc(Oc2ccc(=O)[nH]n2)n1	-7	0	-1	?	11	-1	nt
CN=c1scc(-c2ccccc2F)n1/N=C/c1ccc(O)c(O)c1O	18	44	8	2	8	122*	i
Cc1cccc(NC(=S)NCCc2ccccc2)c1C	nt	nt	nt	0	nt	nt	nt
Cc1c(-c2ccc(Cl)cc2)oc(=O)c2c(N)n(-c3ccccc3)nc12	-2	-5	-16	3	54	14	nt
CSc1ccccc1NC(=O)c1cc(-c2cccnc2)nc2ccc(Br)cc12	-3	-2	-13	0	89*	57*	i
Cc1c(C#N)c(NC(=O)CCl)n(Cc2ccc(F)cc2)c1C	0	0	-3	-6	3	-4	nt
COc1cc(Nc2ncnc(N)n2)cc(OC)c1	2	0	-3	1	0	62*	+
Cc1occc1C(=O)NNC(=O)c1ccccc1[N+](=O)[O-]	nt	nt	nt	0	nt	nt	nt
CCN(CC)c1ccc(NC(=O)Cn2c(C(C)NC(=O)c3ccc(C)cc3)nc3ccccc32)cc1 (stereo not given)	3	4	12	0	95*	83*	+
O=C(O)c1cccc(S(=O)(=O)N2CCSCC2)c1	2	0	3	2	77*	1	nt
Cc1ccc(Cn2ccc(NC(=O)c3cc4nc(-c5ccco5)cc(C(F)(F)F)n4n3)n2)cc1	-21	nt	-13	4	-4	2	nt
CCN1C(=O)/C(=C\c2ccc(-c3ccc([N+](=O)[O-])cc3OC)o2)SC1=Nc1cccc(C(=O)O)c1	36	35	1	2	60	70*	i
Cc1cn(-c2cc(C(=O)Nc3ccc(C)c(NC(=O)C(=O)c4c[nH]c5ccccc45)c3)cc(C(F)(F)F)c2)cn1	-1	-2	-37	5	0	55*	i
COc1ccccc1N1CCN(C(=O)c2ccc3[nH]c4c(c3c2)CC(C)CC4)CC1 (stereo not given)	-5	-4	28	4	-13	-1	nt
COc1ccc2cc3cc(C(=O)Nc4ccc5c(c4)OCCO5)oc3nc2c1	-41	-7	-22	-1	65	52*	i
Cc1ccc(CNC(=O)C2CCN(c3nnc(N4CCCC4=O)s3)CC2)cc1	nt	nt	nt	-1	nt	nt	nt
O=C(NCCN1CCNCC1)c1ccccn1	-7	-3	-1	-1	73*	-1	nt
COc1ccc(C(=O)NCCNc2nc3cc(C)c(C)cc3cc2C)cc1	nt	nt	nt	6	nt	nt	nt
Nn1c(COc2ccc(Cl)cc2)nc2ccccc2c1=O	4	-2	23	5	-33	4	nt
COCc1[nH][nH]c(=O)c1C=Nc1ccc(Oc2ccccc2)cc1	-2	1	-26	-2	0	91*	+
CCC1C2CN(C(C)=O)CC=C2C(C#N)=C(N)C1(C#N)C#N (stereo not given)	25	8	34	0	-11	6	nt
COc1ccc(NC(=O)CSc2nc3ccccc3c3nc4ccccc4n23)cc1	10	0	-5	nt	79*	2	nt
SMILES	Runt-SMMHC FRET	Runt-CBFb FRET	TbHK1 inh	RanGTP-Imp inh	14-3-3 Bad PPI	Hck Nef HTS	Hck Nef conf
COc1ccc(-c2ccc(-c3noc(-c4cccc(OC)c4)n3)c(OC)n2)cc1	-15	-1	-29	9	nt	10	nt
Cc1ccc(C(O)P(=O)(OCc2ccccc2)c2ccc(N(C)C)cc2)cc1 (stereo not given)	-1	0	-6	-1	-9	20	nt
CS(=O)(=O)N1c2ccccc2[C@]2(Br)C[C@H]3C(=O)N[C@@H](Cc4ccccc4)C(=O)N3[C@H]12	nt	nt	nt	-2	nt	nt	nt
Cc1ccc(NC2=NCC(=O)N2Cc2cccs2)cc1C	3	-2	-2	-2	-2	-5	nt
CC1=NOC(=O)/C1=C\c1ccc(-c2ccc(Br)cc2)o1	24	nt	16	1	26	113*	i
O=C1COc2ccc(C(=O)CSc3nc4ccccc4c(=O)n3-c3ccc(Cl)c(Cl)c3)cc2N1	-4	-6	4	0	55	64*	i
CCOC(=O)C1CCN(Cc2ccccc2C(F)(F)F)CC1	-4	0	-1	-2	57	-2	nt
Fc1cccc(/C=N/Nc2ncnc3nc[nH]c23)c1	-6	0	-48	2	-6	65*	+
COc1c(-c2ccc(O)cc2)oc2cc(O)cc(O)c2c1=O	-7	1	-15	nt	23	53*	i
Cc1ccc(S(=O)(=O)N(CC(=O)N2CCOCC2)CC(=O)N2CCOCC2)cc1	4	0	3	32*	5	5	nt
COc1ccc(-c2ccc(-c3noc(-c4ccccc4C)n3)c(OC)n2)cc1	11	5	-23	23*	-10	2	nt
Cc1cccc(NC(=O)CN2C(=O)N/C(=C/c3ccc(C)o3)C2=O)c1	-25	-8	-2	0	-1	0	nt
Nc1ncnc2oc(-c3ccco3)c(-c3ccco3)c12	1	17	-17	-5	-14	71*	+
O=C(Nc1ccc(O)c(-c2nc3ccccc3o2)c1)C1(c2ccc(Br)cc2)CCCC1	2	0	-4	11	-8	16	nt
CC(=O)/C(=C(/O)c1ccccc1)c1nc2ccccc2[nH]1	3	-2	-12	5	-2	124*	+
C=CCn1cc(/C=C2/NC(=O)NC2=O)c2ccccc21	-8	3	-7	-2	5	61*	i
Nc1c(C(=O)Nc2ccccc2F)sc2nc(-c3cccnc3)ccc12	-56	-3	-32	-48	14	-21	nt
N=C1/C(=C/c2ccc(-c3cccc(C(=O)O)c3)o2)C(=O)N=C2SC=C(c3ccccc3)N12	-97	-35	20	-7	93*	91*	+
O=C(Nc1ccccc1)Nc1snnc1C(=O)Nc1cccc(O)c1	-11	-1	-3	5	11	60*	+
O=C(O)CCC(=O)NNc1ncnc2ccccc12	-7	3	-16	2	-21	52*	i
